According to ChEMBL document CHEMBL1124235, “3-Phenoxypyridine 1-oxides as anticonvulsant agents” (1988):
The source made the active and inactive calls. No cut-off for these calls is given here.

What was measured:
Mus musculus [1] = experiment: Dose required to protect Mice against tonic extension produced by maximal electroshock (MES) at 30 min post administration; format: functional; conditions: 0.5 h, read-out: MED
Procedure, shortened: (§1)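 Male Swiss-Webster mice (25–32 g), with food and water before testing, were dosed ip, the compound being in water or suspended in 0.29% Methocel. Doses were counted as free base, at levels of 10, 30, 100, 300 or >300 mg/kg, with n = 5. At 30 min, 90 mA, 1 ms monophasic pulses at 100 Hz were given through ear clips for 0.2 s. Value is the lowest dose protecting ≥2 mice from tonic hind-limb extension.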

Mus musculus [2] = experiment: Dose at which mouse exhibited ataxia using the inverted screen procedure at 30 min post administration; format: functional
Procedure, shortened: (§2)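 Mice (n = 5 per dose) were scored 30 min after dosing at levels of 10, 30, 100, 300 or >300 mg/kg. They were placed on an inverted wire-mesh square, and impaired mice fall off.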

Mus musculus [3] = experiment: Number of mice falling from an inverted wire mesh during a 1-min test period 20 min after ip administration at a dose of 10 mg/Kg in ataxia (inverted screen test); - denotes 'no animals fell'; format: functional, organism-based
Procedure, shortened: (§3)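 Mice were dosed ip and placed on an inverted wire mesh 20 min after injection, for a 1-min test. The number of mice that fell per dose group was counted, and a dash means none fell.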

Mus musculus [4] = experiment: Number of mice falling from an inverted wire mesh during a 1-min test period 20 min after ip administration at a dose of 20 mg/Kg in ataxia (inverted screen test); 1/12; format: functional; procedure, shortened: as §3
Mus musculus [5] = experiment: Number of mice falling from an inverted wire mesh during a 1-min test period 20 min after ip administration at a dose of 40 mg/Kg in ataxia (inverted screen test); 1/12; format: functional; procedure, shortened: as §3
Mus musculus [6] = experiment: Number of mice falling from an inverted wire mesh during a 1-min test period 20 min after ip administration at a dose of 60 mg/Kg in ataxia (inverted screen test); 6/12; format: functional; procedure, shortened: as §3
Mus musculus [7] = experiment: Increase in spontaneous locomotion activity after intraperitoneal administration in mice at a dose of 60 mg/kg; format: functional
Procedure, shortened: (§4)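 After ip injection, spontaneous locomotor activity was recorded automatically over a 1-h period beginning 20 min after dosing, with nine or more mice per dose group. Values are percent change from saline-treated mice.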

Mus musculus [8] = experiment: Increase in spontaneous locomotion activity after intraperitoneal administration in mice at a dose of 10 mg/Kg; format: functional; procedure, shortened: as §4
Mus musculus [9] = experiment: Increase in spontaneous locomotion activity after intraperitoneal administration in mice at a dose of 20 mg/Kg; format: functional; procedure, shortened: as §4
Mus musculus [10] = experiment: Increase in spontaneous locomotion activity after intraperitoneal administration in mice at a dose of 40 mg/kg; format: functional; procedure, shortened: as §4
Mus musculus [11] = experiment: Increase in spontaneous locomotion activity after intraperitoneal administration in mice at a dose of 5 mg/Kg; format: functional; procedure, shortened: as §4
Rattus norvegicus [12] = experiment: Ataxia produced by […] in rat by po administration at 1 hr post dosing; format: functional
Procedure, shortened: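 Rats were dosed orally and checked 1.0 h afterwards. Ataxia was judged by visual (subjective) observation, not by rotarod. ED50 was calculated by probit analysis of quantal data from four dose groups of eight rats each, with 95% confidence intervals.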

Rattus norvegicus [13] = experiment: Anticonvulsant activity by maximal electroshock test(MES) in rat by po administration at 1 hr postdosing; format: functional
Mus musculus [14] = experiment: Ataxia produced by rotarod ataxia test (ROT) in mouse by ip administration at 0.5 hr post dosing
Mus musculus [15] = experiment: Ataxia produced by rotarod ataxia test (ROT) in mouse by po administration at 0.5 hr post dosing
Mus musculus [16] = experiment: Anticonvulsant activity by maximal electroshock test(MES) in mouse by ip administration at 0.5 hr postdosing
Mus musculus [17] = experiment: Anticonvulsant activity by maximal electroshock test(MES) in mouse by po administration at 0.5 hr postdosing
Mus musculus [18] = experiment: Number of mice falling from an inverted wire mesh during a 1-min test period 20 min after ip administration at a dose of 100 mg/Kg in ataxia (inverted screen test); 2/9; format: functional; procedure, shortened: as §3
Mus musculus [19] = experiment: Number of mice falling from an inverted wire mesh during a 1-min test period 20 min after ip administration at a dose of 30 mg/Kg in ataxia (inverted screen test); - denotes 'no animals fell'; format: functional, organism-based; procedure, shortened: as §3
Mus musculus [20] = experiment: Increase in spontaneous locomotion activity after intraperitoneal administration in mice at a dose of 100 mg/Kg; format: functional; procedure, shortened: as §4
Mus musculus [21] = experiment: Increase in spontaneous locomotion activity after intraperitoneal administration in mice at a dose of 30 mg/Kg; format: functional; procedure, shortened: as §4
Mus musculus [22] = experiment: Number of mice falling from an inverted wire mesh during a 1-min test period 20 min after ip administration at a dose of 100 mg/Kg in ataxia (inverted screen test); 3/9; format: functional; procedure, shortened: as §3
Mus musculus [23] = experiment: Dose required to protect Mice against tonic extension produced by maximal electroshock (MES) at 30 min post administration.; format: functional; conditions: 0.5 h, read-out: MED; procedure, shortened: as §1
Mus musculus [24] = experiment: Dose at which mouse exhibited ataxia using the inverted screen procedure at 30 min post administration.; format: functional; procedure, shortened: as §2
Mus musculus [25] = experiment: Number of mice falling from an inverted wire mesh during a 1-min test period 20 min after ip administration at a dose of 30 mg/Kg in ataxia (inverted screen test); 1/9; format: functional; procedure, shortened: as §3
Mus musculus [26] = experiment: Number of mice falling from an inverted wire mesh during a 1-min test period 20 min after ip administration at a dose of 10 mg/Kg in ataxia (inverted screen test ); - denotes 'no animals fell'; format: functional, organism-based; procedure, shortened: as §3
Mus musculus [27] = experiment: Number of mice falling from an inverted wire mesh during a 1-min test period 20 min after ip administration at a dose of 100 mg/Kg in ataxia (inverted screen test); - denotes 'no animals fell'; format: functional, organism-based; procedure, shortened: as §3
Mus musculus [28] = experiment: Increase in spontaneous locomotion activity after intraperitoneal administration in mice at 10 mg/kg; no change; format: functional, organism-based; set-up: dose 10 mg/kg; procedure, shortened: as §4
Mus musculus [29] = experiment: Number of mice falling from an inverted wire mesh during a 1-min test period 20 min after ip administration at given dose in ataxia (inverted screen test) at 20 mg/kg; - denotes 'no animals fell'; format: functional, organism-based; set-up: dose 20 mg/kg; procedure, shortened: as §3
Mus musculus [30] = experiment: Number of mice falling from an inverted wire mesh during a 1-min test period 20 min after ip administration at given dose in ataxia (inverted screen test) at 40 mg/kg; - denotes 'no animals fell'; format: functional, organism-based; set-up: dose 40 mg/kg; procedure, shortened: as §3
Mus musculus [31] = experiment: Number of mice falling from an inverted wire mesh during a 1-min test period 20 min after ip administration at given dose in ataxia (inverted screen test) at 10 mg/kg; - denotes 'no animals fell'; format: functional, organism-based; set-up: dose 10 mg/kg; procedure, shortened: as §3
Mus musculus [32] = experiment: Number of mice falling from an inverted wire mesh during a 1-min test period 20 min after ip administration at given dose in ataxia (inverted screen test) at 100 mg/kg; - denotes 'no animals fell'; format: functional, organism-based; set-up: dose 100 mg/kg; procedure, shortened: as §3
Mus musculus [33] = experiment: Increase in spontaneous locomotion activity after intraperitoneal administration in mice; 40 mg/kg; format: functional; procedure, shortened: as §4
Mus musculus [34] = experiment: Increase in spontaneous locomotion activity after intraperitoneal administration in mice; at 100 mg/kg; format: functional; procedure, shortened: as §4
Mus musculus [35] = experiment: Increase in spontaneous locomotion activity after intraperitoneal administration in mice at 20 mg/kg; format: functional; procedure, shortened: as §4

CC(C)c1cc[n+]([O-])cc1Oc1ccccc1
minimal effective dose (Mus musculus [1]): 30 mg/kg
MAD (Mus musculus [2]): 100 mg/kg

O=c1c2ccccc2oc2c[n+]([O-])ccc12
minimal effective dose (Mus musculus [1]): > 300 mg/kg
MAD (Mus musculus [2]): 300 mg/kg

OCc1ccncc1Oc1ccccc1
minimal effective dose (Mus musculus [1]): 300 mg/kg
MAD (Mus musculus [2]): 300 mg/kg

Cc1cc[n+]([O-])cc1Oc1ccccc1
Activity (Mus musculus [3]): Not toxic
Activity (Mus musculus [4]): 1
Activity (Mus musculus [5]): 1
Activity (Mus musculus [6]): 6
Change (Mus musculus [7]): 63%
Change (Mus musculus [8]): 55%
Change (Mus musculus [9]): 75%
Change (Mus musculus [10]): 92%
Change (Mus musculus [11]): 12%
minimal effective dose (Mus musculus [1]): 30 mg/kg
MAD (Mus musculus [2]): 100 mg/kg
ED50 (Rattus norvegicus [12]): 75 mg/kg
ED50 (Rattus norvegicus [13]): 11 mg/kg
ED50 (Mus musculus [14]): 76 mg/kg
ED50 (Mus musculus [15]): 300 mg/kg
ED50 (Mus musculus [16]): 23 mg/kg
ED50 (Mus musculus [17]): 85 mg/kg

Cc1c(Oc2ccccc2)ccc[n+]1[O-]
Activity (Mus musculus [18]): 2
Activity (Mus musculus [3]): Not toxic
Activity (Mus musculus [19]): Not toxic
Change (Mus musculus [8]): 48%
Change (Mus musculus [20]): 184%
Change (Mus musculus [21]): 25%
minimal effective dose (Mus musculus [1]): 300 mg/kg
MAD (Mus musculus [2]): 300 mg/kg

[O-][n+]1ccc(Cl)c(Oc2ccccc2)c1
minimal effective dose (Mus musculus [1]): > 300 mg/kg
MAD (Mus musculus [2]): 300 mg/kg

[O-][n+]1ccc(CO)c(Oc2ccccc2)c1
minimal effective dose (Mus musculus [1]): 300 mg/kg
MAD (Mus musculus [2]): 30 mg/kg

[O-][n+]1ccc(C2CCCCC2)c(Oc2ccccc2)c1
minimal effective dose (Mus musculus [1]): > 300 mg/kg
MAD (Mus musculus [2]): 300 mg/kg

Cc1ccc(Oc2ccccc2)c[n+]1[O-]
Activity (Mus musculus [3]): Not toxic
Activity (Mus musculus [22]): 3
Activity (Mus musculus [19]): Not toxic
Change (Mus musculus [8]): 32%
Change (Mus musculus [20]): 134%
Change (Mus musculus [21]): 96%
minimal effective dose (Mus musculus [23]): 100 mg/kg
MAD (Mus musculus [24]): 300 mg/kg

c1ccc2c(c1)Cc1ccncc1O2
minimal effective dose (Mus musculus [1]): 100 mg/kg
MAD (Mus musculus [2]): 300 mg/kg

Cc1cc[n+]([O-])cc1Oc1ccc(Cl)cc1
minimal effective dose (Mus musculus [1]): 100 mg/kg
MAD (Mus musculus [2]): 100 mg/kg

Cc1ccc(Oc2c[n+]([O-])ccc2C)cc1
minimal effective dose (Mus musculus [1]): 300 mg/kg
MAD (Mus musculus [2]): 300 mg/kg

N#Cc1cc[n+]([O-])cc1Oc1ccccc1
minimal effective dose (Mus musculus [1]): 300 mg/kg
MAD (Mus musculus [2]): 300 mg/kg

[O-][n+]1cccc(Oc2ccccc2)c1
Activity (Mus musculus [25]): 1
Activity (Mus musculus [26]): Not toxic
Activity (Mus musculus [27]): Not toxic
Change (Mus musculus [8]): 19%
Change (Mus musculus [20]): 122%
Change (Mus musculus [21]): 45%
minimal effective dose (Mus musculus [1]): 100 mg/kg
MAD (Mus musculus [2]): 300 mg/kg

O=Cc1cc[n+]([O-])cc1Oc1ccccc1
minimal effective dose (Mus musculus [1]): 300 mg/kg
MAD (Mus musculus [2]): >300 mg/kg

CCc1cc[n+]([O-])cc1Oc1ccccc1
minimal effective dose (Mus musculus [1]): 30 mg/kg
MAD (Mus musculus [2]): 100 mg/kg

COc1ccc(Oc2c[n+]([O-])ccc2C)cc1
minimal effective dose (Mus musculus [1]): 300 mg/kg
MAD (Mus musculus [2]): 300 mg/kg

O=S(=O)(O)O.c1ccc(Oc2cccnc2)cc1
Activity (Mus musculus [28]): inactive
Activity (Mus musculus [29]): Not toxic
Activity (Mus musculus [30]): Not toxic
Activity (Mus musculus [31]): Not toxic
Activity (Mus musculus [32]): Not toxic
Change (Mus musculus [33]): 53%
Change (Mus musculus [34]): 15%
Change (Mus musculus [35]): 28%
minimal effective dose (Mus musculus [1]): 100 mg/kg
MAD (Mus musculus [2]): 300 mg/kg

O=C(O)c1cc[n+]([O-])cc1Oc1ccccc1
minimal effective dose (Mus musculus [1]): > 300 mg/kg
MAD (Mus musculus [2]): >300 mg/kg

Cc1cc(Oc2ccccc2)c[n+]([O-])c1
Activity (Mus musculus [3]): Not toxic
Activity (Mus musculus [27]): Not toxic
Activity (Mus musculus [19]): Not toxic
Change (Mus musculus [8]): 87%
Change (Mus musculus [20]): 228%
Change (Mus musculus [21]): 186%
minimal effective dose (Mus musculus [1]): 100 mg/kg
MAD (Mus musculus [2]): 300 mg/kg

CC(C)(C)c1cc[n+]([O-])cc1Oc1ccccc1
minimal effective dose (Mus musculus [1]): 30 mg/kg
MAD (Mus musculus [2]): 100 mg/kg
